# Screening data deposited in PubChem by several laboratories.
# Hits are enriched below; roughly 11% of the tested compounds scored in any of these assays.
# M1 agonist – M1 muscarinic receptor agonists, primary screen, CHO-M1 cells, Fluo-4 calcium, agonist mode | Fluo-4 calcium fluorescence; hits give high values | B-score at 10 µM | 64,000 tested, 3% active;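 active = fluorescence rise, raw or as B-score row- and column-corrected plate score, outside the 99.7% band of its plate's samples, either direction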
# D1 mod – D1 CRE-luciferase signal change, two-sided – cell-based, HEK293 D1, dopamine EC30, D1 allosteric modulator project, primary screen. dopamine EC30 potentiation; actives deviate in either direction. B-score at 10 µM. 58,000 tested, 5.9% active. AID 641, 2007;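 active = luminescence count or its row- and column-corrected plate score outside the 99.7% band of the plate's sample wells, on either side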
# RORA act – activators of orphan receptor RORA, primary screen, cell-based, luminescence | activation, % at 10 µM | Nuclear receptor ROR-alpha (Homo sapiens), P35398 | 65,000 tested, 1.5% active | CHO-K1 Gal4-RORA LBD luciferase reporter; percent increase over mock-subtracted basal signal | AID 560, 2006;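 active = activation above the mean of all tested compounds plus 3 SD, cut at about 49% in these data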;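 note: 0% = DMSO-treated RORA cells and 100% = added signal equal to DMSO minus mock-transfected cells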
# mHtt clearance – clearance of mutant huntingtin inclusions, primary screen, imaging, HeLa Exon1htt(103Q)mCFP, confocal imaging. aggregate imaging; zero = plate's median compound well. inhibition, % at 1.5 µM. 47,000 tested, 0.42% active. AID 853, 2007;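 active = inhibition of aggregate fluorescence above about 70%, also judged a hit by eye on the cell image, limit read from the data, passing the limit was not always enough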;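 note: cells exposed to compound for three days before fixation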
# SF1 activator – activators of human SF-1, primary screen, cell-based, CHO-K1, Gal4-SF-1 LBD, luciferase luminescence. 65,000 tested, 1.9% active. activation, % at 10 µM. Steroidogenic factor 1 (Homo sapiens), Q13285. CHO-K1 Gal4-SF-1 LBD luciferase reporter; % increase over DMSO SF-1-specific signal;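 active = activation above the mean activation of all tested compounds plus 3 SD, cut at about 50% in these data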
# Target sequence (Q13285 whole entry, looked up, the tested form may be a part): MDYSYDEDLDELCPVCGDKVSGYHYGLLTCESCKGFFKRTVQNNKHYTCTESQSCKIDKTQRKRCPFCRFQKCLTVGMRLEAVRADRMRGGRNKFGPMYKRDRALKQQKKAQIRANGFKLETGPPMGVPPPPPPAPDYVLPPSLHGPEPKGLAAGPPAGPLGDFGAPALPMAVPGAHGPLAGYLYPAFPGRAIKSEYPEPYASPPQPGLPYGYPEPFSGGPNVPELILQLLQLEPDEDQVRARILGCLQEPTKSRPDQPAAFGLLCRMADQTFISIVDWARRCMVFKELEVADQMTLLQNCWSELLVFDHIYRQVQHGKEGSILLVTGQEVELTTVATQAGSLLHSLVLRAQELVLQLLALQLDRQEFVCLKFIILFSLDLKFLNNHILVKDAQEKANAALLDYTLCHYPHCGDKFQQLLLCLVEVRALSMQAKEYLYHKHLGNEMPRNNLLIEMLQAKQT
#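 Material: CHO-K1 cells with Gal4–hSF-1 LBD chimera plus Gal4-driven luciferase / Input: 4,000 CHO-K1 cells per well / Incubation: compound exposure 20 h at 37 °C / Signal: luminescence read 15 min after SteadyLite luciferase reagent, after room-temperature equilibration / Read-out: percent activation versus DMSO / Benchmarks: DMSO negative control and −SF1 background wells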
# M1 antagonist – antagonists of rat M1 muscarinic receptor. CHO-M1 cells, Fluo-4 calcium, ACh EC80 antagonist mode; hits give low values. B-score at 10 µM. 64,000 tested, 3.4% active;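 active = calcium fluorescence response, raw or row-and-column corrected B-score, differing from the plate sample mean either way at a set confidence level, mostly lower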
# Starred values were filed as active, the others as inactive; ? = inconclusive; . = not tested or not shown.
SMILES,M1 agonist,D1 mod,RORA act,mHtt clearance,SF1 activator,M1 antagonist
CCOC(=O)c1ccc(Nc2cc(C)nc3ncnn23)cc1,-1.3,-0.6,-6,?,-15,-0.37
COc1ccc(C2CC(c3ccc(Cl)cc3)Nc3nc(NC(=O)c4ccco4)nn32)cc1 (configuration not stated),-0.81,-0.085,6,75*,5,0.17
O=C(COC(=O)c1ccccn1)Nc1nccs1,-1.4,-0.0048,-9,-38,-17,-0.41
Cc1nc(Nc2nc3ccccc3o2)nc2c1CCC2,1.5,-6.1*,-31,32,-41,-0.54
O=C(NCc1ccc(Cl)cc1)C1CCCN(S(=O)(=O)c2cnc[nH]2)C1 (configuration not stated),-1.9,0.38,11,30,-6,-0.73
Cc1cccc(-c2nnc(SCc3ccccc3)o2)c1,.,.,.,20,.,.
COc1cc(S(=O)(=O)N2CCCCC2)ccc1NC=O,-0.36,-4.2*,.,.,.,0.44
Cc1ccc(Cn2nnc3c(=O)n(CC(=O)NCc4ccc5c(c4)OCO5)cnc32)cc1,0.49,0.93,13,-4,-5,-1.8
Nc1ccc(Sc2nnnn2-c2ccccc2)c(Cl)c1,-0.27,-0.18,-24,.,-11,-0.21
COc1ccc(-c2noc(CCC(=O)NCc3cccnc3)n2)cc1OC,.,1.4,5,.,-15,.
CC(C)(C)c1cc(NC(=O)c2cc(F)c(F)c(F)c2F)no1,-0.58,-0.19,7,.,7,-0.16
COc1ccc2c(c1OC)C(=O)N(c1nccs1)C2,-1.2,3.7,19,26,75*,-1.8
Cn1nc(-c2ccc(Cl)cc2)c2cc(C(=O)N3CCOCC3)sc21,0.6,0.73,-10,-33,12,0.24
O=C(CSc1nc2ccccc2[nH]1)c1ccc2c(c1)OCO2,-1.5,-0.13,51*,-43,40,-0.66
O=C(NCc1ccco1)N1c2ccccc2Sc2ccccc21,2.4,-0.95,.,.,.,-1.7
Cc1cc(C(=O)CSc2nnnn2-c2ccccc2)c(C)n1CC1CCCO1 (configuration not stated),-0.055,0.35,45,-18,68*,0.096
O=C(NC1CCCC1)C1C2C=CC(C2)C1C(=O)N1CCOCC1 (configuration not stated),-0.54,0.015,0,78*,-7,-0.11
CCOC(=O)c1c(NC(=O)CSc2nnc(CNc3ccc(OC)cc3)n2C)sc(C)c1C,0.48,2.9,-11,19,-4,-0.48
O=C(NCC1CCCO1)c1csc2c1CCCCC2 (configuration not stated),-0.64,-3.3*,6,.,-5,0.46
O=C(Nc1nc(=O)c2ccccc2s1)c1ccc(F)cc1,.,.,.,-34,.,.
Cc1onc(-c2ccccc2Cl)c1C(=O)Nc1nnc(Cc2ccc(Cl)cc2)s1,.,.,.,-9,.,.
CC1(C)Cc2c(sc3nc(SCC#N)n(C4CCCCC4)c(=O)c23)CO1,-0.28,26*,-5,.,15,0.18
Cc1ccccc1OCCCC(=O)Nc1ccc(N2CCOCC2)cc1,-0.087,.,1,.,14,-0.27
CCc1nnc(NC(=O)c2ccc(OC)cc2OC)s1,0.83,-4.8*,-2,-22,-3,0.77
O=C(CCC(=O)c1ccc[nH]1)c1ccc(Cl)cc1,-0.35,-1.4,26,75*,52*,0.19
SMILES,M1 agonist,D1 mod,RORA act,mHtt clearance,SF1 activator,M1 antagonist
COCCn1c(=O)[nH]c2cc(C(=O)NCCCN3CCN(c4ccc(F)cc4)CC3)ccc2c1=O,0.16,-4.4*,9,.,0,-0.73
O=C1Nc2cc(Cl)cnc2N2CCCC12 (configuration not stated),13*,0.029,9,.,20,-0.034
Cc1cccc(-n2ncc3c(NCc4cccs4)ncnc32)c1,0.16,.,46,19,22,0.043
CCn1cc(S(=O)(=O)CC(=O)NC2CCCCC2)c2ccccc21,1.1,1.2,-13,2,1,3.2*
CCn1c(-c2ccco2)nc2ccccc21,1.8,-0.49,7,27,42,-0.6
CCC(C)NS(=O)(=O)c1ccc(OCC(=O)N2CCC(C)CC2)cc1 (configuration not stated),.,.,.,38,.,.
O=C(NCc1ccccn1)Nc1cccc(Cl)c1,0.71,-0.13,38,.,63*,-0.13
CCOC(=O)N1CCN(c2nc(SC)nc3sc4c(c23)CC(C)(C)OC4)CC1,1.2,-0.2,19,.,-4,-0.091
CC(C)(C)NC(=O)CSc1nnc(C2CC2)n1Cc1ccccc1,0.13,.,12,.,-3,-0.46
CC(C)Oc1ccc(C(=O)Nc2ccc(N(C)C)cc2)cc1,-0.097,-1.8,2,.,21,0.17
Brc1ccc(-c2nc(-c3ccncc3)no2)o1,1.4,0.78,27,-103,50*,0.95
Cc1ccsc1C(=O)OCC(=O)Nc1sccc1C(N)=O,1.3,-1.1,42,.,74*,-0.021
CCn1ccc(C(=O)Nc2ccc(Cl)cn2)n1,0.12,-0.041,59*,.,78*,-0.19
O=C(CSc1nnc(-c2cccs2)o1)N1CCCCC1,0.21,-0.96,45,-87,63*,0.065
Cc1ccc(C)c(OCC(O)CN2CCCCC2C)c1 (configuration not stated),0.48,-6*,29,-30,-10,0.37
CC(C)c1ccc(NC(=O)c2cccnc2)cc1,-0.23,.,69*,-30,34,-0.42
COc1ccc(OC)c(N(CC(=O)Nc2cccnc2)S(=O)(=O)c2ccc(C)cc2)c1,.,.,.,36,.,.
CCN(CC)S(=O)(=O)c1cccc(C(=O)NC(C(=O)NC2=NCCS2)C(C)C)c1 (configuration not stated),-0.45,-1,-13,27,-13,1
Cc1ccccc1-c1nc(-c2cccnc2)no1,1.4,0.21,43,-42,67*,0.29
Cc1cc(C(=O)Nc2sc3c(c2C#N)CCC(C(C)(C)C)C3)no1 (configuration not stated),-2,0.22,-7,.,58*,0.41
O=C(Nc1ccc(-c2cn3ccsc3n2)cc1)C1COc2ccccc2O1 (configuration not stated),-0.6,-1.4,17,-27,57*,-0.23
Cc1ccc(NC(=O)CCc2c(C)nc3ncnn3c2C)nc1,0.29,0.14,7,56,-1,1.2
CC(=O)N1CCN(c2ccc(NC(=O)c3ccccc3Br)cc2Cl)CC1,-1.3,-0.044,14,.,14,-0.1
CCOCCCNS(=O)(=O)c1ccc(Br)cc1,.,-0.37,-12,18,-15,.
Cn1c(=O)c2c(nc(CN3CCOCC3)n2CC(O)CO)n(C)c1=O (configuration not stated),-0.72,0.082,-4,.,0,0.27
